The term apparent Kd denotes the concentration giving half-maximal binding under the conditions of the assay.

The data set has as its system MS2 coat protein. As to the kind of experiment: apparent Kd, MS2 coat protein; higher = weaker binding; RNA-MaP array. In outline:
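Sequenced DNA templates on an Illumina sequencing chip were transcribed into the designed RNAs. These were incubated at room temperature in Tris-HCl pH 7.5 buffer containing KCl, MgCl2, BSA, DTT, tRNA and Tween20 with fluorescently labeled MS2 coat protein at 1.5 nM to 3 μM, with or without input ligand. Apparent Kd is the median of binding-curve fits per cluster, and designs with fewer than 10 clusters measured were excluded.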

[1] abbreviates: designed as: OFF switch for flavin mononucleotide, no ligand.
[2] abbreviates: ligand present: flavin mononucleotide, designed as: OFF switch for flavin mononucleotide.
Setting [3] is: designed as: ON switch for flavin mononucleotide, no ligand.
[4] abbreviates: ligand present: flavin mononucleotide, designed as: ON switch for flavin mononucleotide.

“CUAAUUAUCGAGAAGGAACGACGCAUCACCGAUCUAGCACACAUGAGGAUCACCCAUGUACACCGUUAGGAUAUCGCAAACCAG”: the “apparent Kd” value reads like this: under setting [1], 8.46 nM; under setting [2], 9.82 nM.

Take “ACAAUCACAUGAGGAUCACCCAUGUUAGACAGGGUCAAUGUGAAGGAUAUGAACAAUGAAAAUACUCAGAAGGUCAUAUUGAAA”: the “apparent Kd” value is, setting by setting: under setting [3], 192 nM; under setting [4], 27.4 nM.

As for “GCUAGUUCACAGAAGGCGUCCGUGGGUGGCGCCUUACAUGAGGAUCACCCAUGUCAACCGUGCGACGAGGAUAUGUCAAUCGCA”, the “apparent Kd” value under setting [1] amounted to 22.5 nM and the “apparent Kd” value under setting [2] was found to be 21.6 nM.

“UACAUGAGGAUCACCCAUGUCUCUAGUCGUUUUUGUUAGAAUAGAAGGAGUCGCAUAAAGCAUAACUAGGAUAUAUUCUUGUUU”: the “apparent Kd” value by setting is: under setting [3], 16.3 nM; under setting [4], 11.6 nM.

Regarding “ACAAUGUGAGGAUAUCGUAAGCAUGACUAUGGCGCUAACACCGAGAAGGCACAUGAGGAUCACCCAUGUCCUGA”, the “apparent Kd” value runs as follows: under setting [1], 6.84 nM; under setting [2], 10.7 nM.

As to “UAUGUCGGGAAGAAGGUAAUAACGGGAUUGACAUGAGGAUCACCCAUGUGUACGAGUUAGUUGCUUAAGGAUAUUCUCGCCCAU”, the “apparent Kd” value runs as follows: under setting [1], 6.37 nM; under setting [2], 5.73 nM.

For “AGACAUGAGGAUCACCCAUGUGAAGUGGAUACCAGCCGCAGCGAUGGCCCUUGGCAGCCAGCUUUGUGUCGAUACAUCCGCACUU”, the “apparent Kd” value runs as follows: (designed as: OFF switch for theophylline, no ligand) 15.9 nM; (ligand present: theophylline, designed as: OFF switch for theophylline) 25.8 nM.

“AUCUAGUGCCUCAAGGAUAUGCACAGAGAGACAUGAGGAUCACCCAUGUAACAAGCAUGCUCAACGCAGAAGGUGACACUUAAGAU”: the “apparent Kd” value by setting is: under setting [3], 39.2 nM; under setting [4], 12.7 nM.

Turning to “UAACCAAAUGGAUGACCACAUGAGGAUCACCCAUGUCGGCAACAGGAUAUUAUCAGAUGGGCUAAUAAGAAGGGUUACUCAGCC”, the “apparent Kd” value under setting [1] worked out at 14.9 nM and the “apparent Kd” value under setting [2] turned out to be 13.2 nM.

In the case of “AAAGCUACCAAAGGAUAUUGUUUCCAUCACACAUGAGGAUCACCCAUGUAGCCAUAAACGGAUCGCAAGAAGGUUGGGAAAGUG”, the “apparent Kd” value reads like this: under setting [3], 18.3 nM; under setting [4], 9.07 nM.

Turning to “UAUUGUUUAGGAUAUACAUGAGGAUCACCCAUGUCAACGACCGUUAUAAAAUCUAAGUGUAGAAGGAAACGCCC”, the “apparent Kd” value is 13.4 nM under setting [1] and 12.1 nM under setting [2].

With “GAAUCAUGACAGAAGGCACGGAAUACCCGGCUGUGAGGAUAUGUUUGAAAACAGACAUGAGGAUCACCCAUGUCCGAAGUGUCU”, the “apparent Kd” value under setting [1] turned out to be 301 nM and the “apparent Kd” value under setting [2] worked out at 555 nM.

As to “ACUCUAAGAUGAGGAUAUCACAUCUUAUCGCCACGGUGGCUUCACAUGAGGAUCACCCAUGUAUGUGAGAAGGCAUUUCCGGAC”, the “apparent Kd” value under setting [1] turned out to be 24.1 nM and the “apparent Kd” value under setting [2] amounted to 20.7 nM.

With “UACAUGAACGUCAGGAUAUUGGUAUAUUACCUAGCCAAGAAGGGACAUGAGGAUCACCCAUGUAUUCGGUCCAA”, the “apparent Kd” value was found to be 25.2 nM under setting [1] and 65.2 nM under setting [2].

Regarding “GUUCGUCCUACGGCCGCCACUAAAACACAUGAGGAUCACCCAUGUUAGUAUCCUGGCUGGUGUGAUAGGACCGGGUAGGGAAGAA”, the “apparent Kd” value by setting is: (designed as: OFF switch for tryptophan, no ligand) 12.1 nM; (ligand present: tryptophan, designed as: OFF switch for tryptophan) 24.1 nM.

For “GCGUUUGCCAAAGGAUAUCAACAUGUGUUGCUUGCAUUCCUAUACAUGAGGAUCACCCAUGUGGCUGAGAAGGUUGAACACUGG”, the “apparent Kd” value came out at 18.2 nM under setting [3] and 14.1 nM under setting [4].

On to “GACAUGAGGAUCACCCAUGUGAAAUUCAUGGCGAUAACAUCUGAGGAUAUGUGCAGCCGAGGAAGACAGAAGGCAGAAACACAA”, for which the “apparent Kd” value runs as follows: under setting [1], 117 nM; under setting [2], 119 nM.

Consider “GGUUCGCAUGUAGGAUAUCGCAAUAUAAACAUGAGGAUCACCCAUGUAACAAUGUAAACGGACAACGAGAAGGACAUCAACUCC”, for which the “apparent Kd” value by setting is: under setting [3], 44.6 nM; under setting [4], 22.8 nM.

In the case of “ACUACGCUAGGAUAUACGAGGAGUGCAUGGAAGCGUUUGACACAUGAGGAUCACCCAUGUAGAAGGAGCUGCAA”, the “apparent Kd” value under setting [1] turned out to be 7.75 nM and the “apparent Kd” value under setting [2] was 16.1 nM.

With “AAACUAUGAGGAUAUACAUGAGGAUCACCCAUGUCGGUACUGGUAUGGCCCUGAUCCCGUAGAAGGCAUCGGUC”, the “apparent Kd” value by setting is: under setting [1], 369 nM; under setting [2], 436 nM.

These data come from the EternaBench riboswitch data.
